High-throughput results deposited in PubChem by several laboratories.
Most compounds without a hit are left out; they make up all but 1.8% or so of the library.
Beta2AR agonist = agonists of human beta-2 adrenergic receptor inducing internalization; 340,000 compounds, 0.43% hits; P07550; response, % (concentration not given with the values); AID 504454; Am2.2-beta2AR cells, FAP receptor internalization, flow cytometry;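 active = response above a set limit, near 3 SD of response in nonfluorescent compounds, cut at about 42% in these data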
EBI2 antag = antagonists of human EBI2 receptor. EBI2 beta-arrestin recruitment, luminescence, 7a,25-OHC stimulated. inhibition, % at 5 µM. 360,000 compounds, 0.81% hits. P32249; in the data active = inhibition above about 38%;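 note: enzyme fragment complementation signal reports receptor beta-arrestin coupling in cells; 0% = agonist plus DMSO wells and 100% = wells without agonist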
CCR6 antagonist = CCR6 (human) receptor antagonism | inhibition, % at 20 µM | CHO-K1 CCR6 PathHunter beta-arrestin, luminescence, CCL20-stimulated | 340,000 compounds, 0.49% hits;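 active = compounds whose inhibition of the agonist-driven luminescence signal at 20 µM reaches about 50%, limit read from the data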;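 note: cells stimulated with CCL20 at 14 nM final; plate controls were DMSO with CCL20 for no effect and DMSO without agonist for full effect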
APJ ag = APJ receptor agonism. P35414. CHO-K1 APJ PathHunter beta-arrestin, luminescence; 0% DMSO wells, 100% apelin. activation, % at 20 µM. 330,000 compounds, 0.11% hits. AID 2520;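 active = activation more than six SD over the plate average, tested at 20 µM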;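 note: 0% = DMSO alone and 100% = apelin-13 at 10 nM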
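Test system: CHO-K1 APJ beta-arrestin complementation cell line. Amount: cell density 1000 per well. Controls: DMSO negative, 10 nM Apelin-13 positive. Signal: luminescent beta-gal fragment complementation, chemiluminescent substrate. Read-out basis: agonist-driven arrestin binding to APJ. Timing: compound stimulation 90 min at 25 °C, detection 60 min.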
CXCR6 block = CXCR6 (human) receptor inhibition. 360,000 compounds, 0.36% hits. inhibition, % at 20 µM. O00574. AID 602244. CHO-K1 PathHunter CXCR6 beta-arrestin, luminescence; in the data active = inhibition above about 34%, passing the limit was not always enough;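 note: antagonist mode with CXCL16 agonist at 10 nM final; 0% = 10 nM CXCL16 with DMSO and 100% = unstimulated wells without agonist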
Target sequence (O00574 whole entry, looked up): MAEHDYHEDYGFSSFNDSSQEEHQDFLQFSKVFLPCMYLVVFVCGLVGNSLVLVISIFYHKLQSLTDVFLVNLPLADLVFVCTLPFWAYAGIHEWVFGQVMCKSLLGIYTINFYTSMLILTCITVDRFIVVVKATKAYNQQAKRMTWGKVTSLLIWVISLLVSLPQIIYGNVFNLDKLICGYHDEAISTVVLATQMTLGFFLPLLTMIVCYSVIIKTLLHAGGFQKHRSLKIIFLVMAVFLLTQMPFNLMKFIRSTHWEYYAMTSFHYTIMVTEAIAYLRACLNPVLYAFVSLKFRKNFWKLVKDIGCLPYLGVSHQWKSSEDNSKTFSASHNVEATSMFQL
APJ antagonist = antagonists of human APJ apelin receptor | P35414 | 330,000 compounds, 0.32% hits | inhibition, % at 20 µM | AID 2521 | CHO-K1 APJ beta-arrestin complementation, luminescence;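 active = inhibition above about 40% at 20 µM, limit read from the data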;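 note: cells challenged with 10 nM apelin-13 agonist together with compound; plate controls were apelin-13 plus DMSO wells for no effect and DMSO wells lacking apelin-13 for full effect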
Beta2AR ag CP1 = activates human beta-2 adrenergic receptor | shares compounds with Beta2AR agonist | Am2.2-beta2AR cells, FAP surface receptor, flow cytometry; active compounds read low | percent response (surface receptor), % at 10 µM | 1,100 compounds, 25% hits | AID 540358;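 active = surface receptor percent response at or below 58%, roughly 3 SD from nonfluorescent compounds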
FAP fluor counter = flagged in Am2.2 fluorescence counterscreen for beta-2AR agonists. shares compounds with Beta2AR agonist. Am2.2 cells, FAP fluorogen flow cytometry; active compounds read low. calls only at 10 µM. 1,100 tested, under 10 active;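 active = percent response below a set limit in fluorescence channel 1 and below 50% in channel 8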
* hit, by the source's call; i = inactive; · = no result shown; ! = not active in a repeat.

SMILES	Beta2AR agonist	EBI2 antag	CCR6 antagonist	APJ ag	CXCR6 block	APJ antagonist	Beta2AR ag CP1	FAP fluor counter
O=[N+]([O-])c1ccc(S(=O)(=O)c2cccc(C(F)(F)F)c2)nc1	57*	-18	·	7	47*	18	24*	i
CC(C)C(=O)Nc1ccc(-c2nc3cccnc3o2)cc1	30	-8	6	-1	-12	-12	·	·
COc1ccc(C(CCNCc2ccccc2)c2ccc(F)cc2)cc1 (configuration not stated)	16	7	17	-3	1	23	85	i
CC(C)N1C(=O)S/C(=C\c2ccc(-c3ccc(Cl)c(C(=O)O)c3)o2)C1=O	4	-10	-3	-3	-4	16	·	·
CC1(C(=O)NS(=O)(=O)c2ccc(Br)cc2)CCN1C(=O)c1cccc(F)c1 (configuration not stated)	·	4	·	·	4	·	·	·
O=C(c1ccc(OC2CCN(Cc3cccc(OCCO)c3)CC2)cc1)N1CCCC1	2	-5	-3	-7	1	-7	111	i
COc1ccc(Cn2c(=O)[nH]c3cc(C(=O)N4CCN(c5ccccc5OC)CC4)ccc3c2=O)cc1	-1	-1	8	-1	1	-8	·	·
Cc1ncc(CN2CCC(CO)(Cc3ccccc3)CC2)s1	0	-8	4	-4	-1	-10	·	·
Cc1cccc(C)c1OCC(=O)Nc1ccccc1N1CCCCC1	12	26	23	-2	6	14	·	·
CCN(CC)CCNc1ncnc2c1sc1nc(N3CCCC3)c3c(c12)CC(C)(C)OC3	65*	26	15	-3	-1	16	96	i
CC(=O)Nc1cc(C(=O)OC(C(=O)c2ccccc2)c2ccccc2)ccc1C (configuration not stated)	121*	7	21	-5	9	7	22*	i
CC(=O)NCCc1ccc(C(=O)COC(=O)c2cc(C)oc2C)cc1	2	8	4	-3	-7	1	·	·
Cc1cc(S(=O)(=O)N2CCOCC2)ccc1OCC(=O)Nc1ccc(F)cc1F	1	3	-4	-2	7	17	105	i
COc1ccc(-c2csc(N3C(=O)C4C5c6ccccc6C(c6ccccc65)[C@@H]4C3=O)n2)cc1 (some centres not stated)	2	0	-5	1	1	5	·	·
CCOC(=O)C1=C(C)c2ccccc2N(S(=O)(=O)C(F)(F)F)C1C(=O)OCC (configuration not stated)	1	-6	24	·	4	·	·	·
O=C(COc1ccccc1Cl)Nc1cnn(Cc2ccccc2)c1	0	7	18	0	-10	-9	·	·
COc1cccc(OCCNS(=O)(=O)c2ccccc2[N+](=O)[O-])c1	9	-2	0	0	-4	-12	·	·
Cc1cc(S(=O)(=O)N2CCOCC2)ccc1OCC(=O)Nc1ccc(Br)cc1F	1	9	6	-2	-5	9	108	i
COc1ccc(CN2CCC(Oc3ccc(C(=O)N4CCCCC4)cc3)CC2)cc1C	33	7	16	-7	5	-28	85	i
O=C(Nc1ccc(Cl)c(S(=O)(=O)N2CCOCC2)c1)[C@@H]1CCCN1C(=O)c1cccs1	1	-2	-7	-2	-4	-1	·	·
O=C1C(O)CC2c3ccccc3CC3(CCCC3)N12 (configuration not stated)	7	6	14	-4	5	-52	117	i
COCC(C)NC(=O)CCS(=O)(=O)c1nc(-c2ccc(OC)cc2)cc(C(F)(F)F)n1 (configuration not stated)	53*	9	6	-4	7	26	25*!	i
Cc1cccc(Nc2n[nH]c(C)c2[N+](=O)[O-])c1	64*	-1	32	-1	21	0	114	i
